KCNK3 block – human KCNK3 channel inhibition, primary screen; O14649; CHO-KCNK3 thallium flux, FluxOR fluorescence; stronger effect = lower value; B-score at 10 µM; actives 0.84% (n = 340,000);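 active means B-score under library mean minus 4 SD, starting fluorescence ratio at most library mean plus 5 SD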;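 further: more negative B-score means stronger inhibition of thallium flux through KCNK3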
KCNQ1 act – human KCNQ1 channel potentiation or activation | actives 0.35% (n = 310,000) | CHO-K1 KCNQ1, thallium flux FluxOR fluorescence; stronger effect = higher value | B-score at 10 µM;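 active means fluorescence ratio B-score, a plate-corrected score, at least three library SD, with initial intensity B-score within 5 SD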
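Assay system: CHO-K1 cells stably expressing KCNQ1; Medium: assay buffer with matched DMSO; Also added: K+/Tl+ depolarizing stimulus; Dosing: single dose; Timing: dye 90 min, compound 20 min, room temperature; Measured by: kinetic FluxOR thallium fluorescence, 10-s 1-Hz baseline, 110-s post-stimulus read; Read-out: peak-minus-minimum fluorescence over initial fluorescence, negative-control normalized, B-scored.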
hERG protect – shields human hERG channel from block by proarrhythmic agents; CHO-hERG, FluxOR thallium flux, dofetilide IC70 present; activation (rescue from dofetilide block), less the hit threshold, % at 10 µM; actives 0.51% (n = 310,000); AID 1511;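 active means activation above the mean of controls blocked by dofetilide plus 5 SD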;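 further: thallium influx through hERG after potassium depolarization seen as dye fluorescence rise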
KCNK9 block – blocks the human KCNK9 two-pore domain potassium channel; Q9NPC2; HEK293 KCNK9, FluxOR thallium flux fluorescence; stronger effect = lower value; B-score at 10 µM; actives 1.2% (n = 310,000); AID 488922;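 active means ratio B-score over 3 SD below the library mean, with starting fluorescence within 5 SD of its mean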;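 further: negative B-score means less thallium flux so channel inhibition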
Target sequence (Q9NPC2 whole entry, looked up, the tested form may be a part): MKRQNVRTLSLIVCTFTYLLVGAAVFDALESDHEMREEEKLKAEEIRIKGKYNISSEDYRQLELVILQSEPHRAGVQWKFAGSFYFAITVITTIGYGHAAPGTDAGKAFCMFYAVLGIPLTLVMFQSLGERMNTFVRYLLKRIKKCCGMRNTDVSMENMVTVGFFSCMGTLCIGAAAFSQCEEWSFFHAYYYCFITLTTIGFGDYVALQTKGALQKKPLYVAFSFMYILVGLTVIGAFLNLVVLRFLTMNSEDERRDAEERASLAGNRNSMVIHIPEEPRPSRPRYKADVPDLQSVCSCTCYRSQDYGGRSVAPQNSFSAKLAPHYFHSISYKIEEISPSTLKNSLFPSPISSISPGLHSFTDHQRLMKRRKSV
Kir21 block – Kir2.1 (mouse) channel inhibition. P35561. HEK293-Kir2.1, FluxOR thallium flux fluorescence; stronger effect = lower value. B-score at 10 µM. actives 0.85% (n = 310,000);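 active means fluorescence ratio B-score at or below minus 3 SD of library scores, with starting-brightness B-score within 2 SD, cut at about -4.2 in these data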;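 further: channel flux triggered by added potassium and thallium sulfate stimulus; B-score of peak minus minimum fluorescence over baseline after thallium stimulus; more negative B-score means stronger Kir2.1 block with less thallium influx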
KCNQ1 inh – inhibitors of human KCNQ1 potassium channel; CHO-K1 KCNQ1, FluxOR thallium flux fluorescence; stronger effect = higher value; B-score at 10 µM; actives 1.3% (n = 310,000);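 active means compounds whose thallium flux B-score, printed positive for inhibition, exceeds three library SD while starting fluorescence stays within three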;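 further: channel opened by potassium depolarization with thallium stimulus after 20 min compound exposure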
Of the large screens only hits and unclear results are named; the others gave an inactive call. In the library only some 3.7% were active in any assay of this set; here they are far more common.

O=C(CSc1ncc(C(F)(F)F)cc1Cl)N1CCN(S(=O)(=O)c2ccccc2)CC1	none
CCOc1ccccc1OCCOc1ccccc1OC(C)C	Kir21 block -4.9
Cc1ccc(NC(=O)C2CCN(S(=O)(=O)c3c(C)noc3/C=C/c3ccco3)CC2)nc1	none
COC(=O)c1cc(S(=O)(=O)C(C)C)c(S(C)=O)s1 (centres undefined)	none
CCOC(=O)c1sc2nc(C)[nH]c(=S)c2c1C	KCNQ1 act 40
O=C(N/N=C/c1c(Nc2cccc(C(F)(F)F)c2)nc2ccccn2c1=O)c1ccccc1[N+](=O)[O-]	none
Cc1ccc(NC(=O)NCc2ccccn2)cc1	hERG protect 9.3
CC[C@H](C)/C=C/C1=CC2=C(Cl)C(=O)[C@@]3(C)OC(=O)C(C(=O)[C@H](C)[C@@H](C)O)=C3C2=CO1	KCNQ1 inh 6
CCN(CC)c1nc2ccccc2nc1-n1nc(C)cc1C	Kir21 block -4.32
O=C(NNC(=S)Nc1cccc(Cl)c1)c1ccccc1OC(F)F	KCNQ1 inh 9
CCOC(=O)c1c(NC(=O)CN2CCN(C(=O)c3ccco3)CC2)sc2c1CCCC2	KCNQ1 act 14, hERG protect 29
Cc1cnnn1-c1ccc(C(=O)CCl)cc1	KCNQ1 inh 6
Cc1[nH]n2c(=O)cc(C(C)(C)C)nc2c1-c1ccccc1	KCNQ1 act 15, hERG protect 8.6
CCc1nc2ccccc2nc1N1CCN(S(=O)(=O)c2ccc(Cl)cc2)CC1	none
COc1ccccc1NC(=O)CSc1nc2ccccc2cc1Cc1ccccc1	KCNK9 block -7.86
CSc1nc2ccccc2c(=O)n1C1CCOC(C)(C)C1 (centres undefined)	none
S=C(NCCCN1CCOCC1)Nc1cccc(-c2nnc3n2CCCCC3)c1	none
OCCN1CCN(CC/C=C2/c3ccccc3Sc3ccc(Cl)cc32)CC1	none (no result: KCNQ1 act, hERG protect, KCNK9 block, Kir21 block, KCNQ1 inh)
Cc1ccc(C(OCC(O)CNC(C)c2ccccc2)c2ccccc2)cc1 (centres undefined)	Kir21 block -6.02
CCCN(CCC)c1nc(N(CCC)CCC)[nH]c(=O)n1	none
Cc1onc(-c2ccccc2)c1-c1csc(N/N=C/c2ccccc2Cl)n1	KCNQ1 inh 9
COc1cccc(C(=O)CSc2nnc(-c3cc(OC)cc(OC)c3)o2)c1	hERG protect 6.2
Cc1cc(C)n2nc(C(=O)OCC(=O)N3CCC3)nc2n1	hERG protect 5.3
CN(C(=O)c1ccccc1F)C(c1ccccc1)c1ccccc1	Kir21 block -7.19
Cc1nnsc1C(=O)Nc1ccc(S(=O)(=O)N2CCC(C)CC2)cc1	none
O=C(O)c1ccccc1C(=O)c1ccc(F)c(F)c1	none (no result: KCNQ1 act, hERG protect, KCNK9 block, Kir21 block, KCNQ1 inh)
Cc1ccc(/C=C2\CCC3=C2OC(N)=C(C#N)C3c2ccc(C)cc2)cc1 (centres undefined)	none
c1ccc2c(NCCc3c[nH]c4ccccc34)c3ccccc3nc2c1	Kir21 block -12, KCNQ1 inh 7
Cc1[nH]c2ccccc2c1CC#N	none
OC(COc1ccc(Cl)cc1Cl)CN1CCc2ccccc2C1 (centres undefined)	Kir21 block -15.1
Cc1ccc(S(=O)(=O)Oc2ccccc2/C=C2/SC(=O)NC2=O)cc1	KCNQ1 inh 9
O=C(c1cccc(S(=O)(=O)N2CCCc3ccccc32)c1)N1CCN(c2ccccc2)CC1	KCNK3 block -9.5 (no result: KCNQ1 act, hERG protect, KCNK9 block, Kir21 block, KCNQ1 inh)
O=C1C(=C(I)I)c2ccccc2-c2ccccc21	KCNK3 block -9.4 (no result: KCNQ1 act, hERG protect, KCNK9 block, Kir21 block, KCNQ1 inh)
NS(=O)(=O)c1ccc(CNc2nc(-c3cccnc3)nc3ccccc23)cc1	none
COc1ccc(OC)c(CCNC(=O)CN2C(=O)CCSc3ccccc32)c1	none
Nn1c(SCc2ccccc2F)nnc1-c1ccncc1	none
N#Cc1ccccc1Sc1ccccc1C(=O)Nc1ccccc1	none
C[C@@H](CN1C2=NC[C@H](Cc3ccccc3)N2C[C@H]1Cc1ccc(O)cc1)NC(=O)CCC1CCCCC1	Kir21 block -4.5
O=C1C=C(c2ccc(F)nc2)C[C@@H](c2ccc3c(c2)OCO3)C1	none (no result: KCNQ1 act, hERG protect, KCNK9 block, Kir21 block, KCNQ1 inh)
C=CC[n+]1ccc(/C=C2\C=Cc3cc(C)ccc3N2CC)c2ccccc21	KCNK3 block -14.7 (no result: KCNQ1 act, hERG protect, KCNK9 block, Kir21 block, KCNQ1 inh)
C=CCn1c(SCc2ccc(C(=O)O)cc2)nc2sc(C)c(C)c2c1=O	KCNQ1 act 16, hERG protect 8.2
Cc1ccc(S(=O)(=O)Nc2ccc3c(c2)C(=O)N([C@H](C)CO)C[C@H](C)[C@@H](CN(C)Cc2ccccc2)O3)cc1	KCNK3 block -10.5 (no result: KCNQ1 act, hERG protect, KCNK9 block, Kir21 block, KCNQ1 inh)
CO/N=C/c1ccc(N2CCN(C(=O)c3ccc(Cl)cc3Cl)CC2)c([N+](=O)[O-])c1	KCNQ1 inh 7
O=C(Nc1cccnc1)Nc1cccc([N+](=O)[O-])c1	KCNQ1 inh 6
N/C(=N\N=C\c1ccc(Br)o1)c1nonc1N	none
COc1ccc2nc(SCCOC(=O)Nc3ccc(Cl)cc3)nc(C)c2c1	Kir21 block -5.68
COc1cc(/C=N/OCC(=O)NC2CCCCC2)ccc1OCc1ccccc1	none
COc1ccc(S(=O)(=O)N2CCCc3ccccc32)cc1[N+](=O)[O-]	none
COc1ccc(-c2ccc(SCC(=O)c3cccs3)nn2)cc1OC	none
CCCn1c(-c2ccccc2)cc(SC)c(C#N)c1=O	none
O=C1c2cc([N+](=O)[O-])ccc2-c2cc(Br)c(N=C(NO)C(F)(F)F)cc21	KCNK3 block -9.47 (no result: KCNQ1 act, hERG protect, KCNK9 block, Kir21 block, KCNQ1 inh)
COc1ccc(OCCOCCOc2ccc(C)cc2[N+](=O)[O-])cc1	none
OCCNCc1cc(Br)ccc1OCc1ccc(Cl)cc1	Kir21 block -5
CCOP(=O)(OCC)C(NC(=O)Nc1ccccc1)c1ccccc1 (centres undefined)	none
CCOC(=O)C1CCN(c2ncnc3c2oc2ccccc23)CC1	KCNK3 block -9.91
Cc1ccc(C(=O)Nc2ccccc2N2CCCC2)cc1	none
Cc1sc2ncnc(N3CCN(CCOc4ccc(Cl)cc4)CC3)c2c1C	KCNK3 block -10.9, KCNQ1 inh 11
COCCCNC(=S)N1CCN(c2nc3ccccc3s2)CC1	none
O=C(c1ccc(-c2cccc([N+](=O)[O-])c2)o1)N1CCN(c2ccc([N+](=O)[O-])cc2)CC1	none (no result: KCNQ1 act, hERG protect, KCNK9 block, Kir21 block, KCNQ1 inh)
O=C(NNc1ccccc1Br)C(O)(c1cccc(C(F)(F)F)c1)c1cccc(C(F)(F)F)c1	KCNK9 block -8.3
O=C(NCc1ccco1)/C(=C\c1ccco1)NC(=O)c1ccco1	none
Cn1c(CNC(=O)c2ccccc2F)nnc1SCc1ccc(Cl)cc1	hERG protect 8.0
CCC1(C)CC2(CCCN(CCC(=O)c3ccccc3)C2)CCO1 (centres undefined)	none
Cc1ccc(NC(=O)CN(C)C(=O)CSc2nc3ccccc3o2)cc1	none

Assay outcomes deposited in PubChem by Johns Hopkins Ion Channel Center.
